Reference: ChEMBL document CHEMBL2203109, “3-Phenyl substituted 6,7-dimethoxyisoquinoline derivatives as FtsZ-targeting antibacterial agents” (Bioorg Med Chem, 2012)
Values after ≈ are worked out from the molar mass of the structure shown. Active and inactive are the calls of the source. The calls are words filed in the database; no cut-off is given here.

Legend:
HEK293 = assay: Cytotoxicity against human HEK293 cells at 10 uM after 4 days by MTT assay; type: cell-based; details: hek293, 96 h
In short: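 MTT assay. HEK293 or MDCK cells kept at 37 °C, 5% CO2 in DMEM, seeded at 1500 cells per well. Continuous 4-day exposure to varying drug concentrations in triplicate wells, with a drug-free control. MTT read at end of day 4; IC50 determined.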

[1] = molecular target: T1, Cell division protein FtsZ (Staphylococcus aureus) (UniProt P0A031); assay: Induction of Staphylococcus aureus GTPase activity assessed as inorganic phosphate release upon GTP hydrolysis at less than 40 ug/ml preincubated for 10 mins before substrate addition measured after 2 hrs by malachite green based colorimetric analysis
T1 sequence (whole entry): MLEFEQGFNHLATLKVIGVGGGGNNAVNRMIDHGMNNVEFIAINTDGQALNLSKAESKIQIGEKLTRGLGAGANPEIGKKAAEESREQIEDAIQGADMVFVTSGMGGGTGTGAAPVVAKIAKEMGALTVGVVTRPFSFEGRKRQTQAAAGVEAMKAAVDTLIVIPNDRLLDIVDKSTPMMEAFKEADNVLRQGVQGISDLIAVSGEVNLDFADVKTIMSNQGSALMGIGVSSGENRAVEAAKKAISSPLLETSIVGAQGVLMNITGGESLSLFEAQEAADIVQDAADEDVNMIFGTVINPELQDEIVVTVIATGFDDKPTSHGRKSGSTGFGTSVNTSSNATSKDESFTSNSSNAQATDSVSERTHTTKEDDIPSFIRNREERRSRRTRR
In short: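 S. aureus FtsZ expressed in E. coli, 10 μM, with DMSO or compound (0.1–200 μg/mL) in 50 mM Tris HCl pH 7.4, 50 mM KCl, 2 mM Mg acetate, 5 mM CaCl2; duplicate reactions. After 10 min room-temperature pre-equilibration, 250 μM GTP added, 2 h at 37 °C. Pi by malachite green, A620, phosphate standard curve; expressed as percent of vehicle.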

[2] = molecular target: T1, Cell division protein FtsZ (Staphylococcus aureus); assay: Induction of Staphylococcus aureus FtsZ polymerization measured for 60 mins by microtiter plate-based light scattering assay
In short: (§1)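 Turbidity assay. 10 μM SaFtsZ plus compound (0–40 μg/mL) in 50 mM Tris HCl pH 7.4, 50 mM KCl, 2 mM magnesium acetate, 5 mM CaCl2, pre-equilibrated 10 min at room temperature. Started by adding 1 mM GTP or FtsZ; A340 followed for 60 min at 25 °C. For polymer stability, 1 mM GDP added mid-run.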

[3] = molecular target: T1, Cell division protein FtsZ (Staphylococcus aureus); assay: Induction of Staphylococcus aureus FtsZ polymerization at 40 ug/ml measured for 60 mins by microtiter plate-based light scattering assay; in short: as §1
Enterococcus faecalis [4] = assay: Antibacterial activity against log-phase vancomycin-resistant Enterococcus faecalis ATCC 51575 assessed as growth inhibition after 24 hrs by broth microdilution method; type: functional; details: ATCC 51575, 24 h
In short: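 CLSI broth microdilution in brain–heart infusion broth; log-phase bacteria at 10^5 CFU/mL, two-fold serial dilutions 64 to 0.031 μg/mL; 24 h aerobic incubation at 37 °C; OD600 read-out; MIC taken as lowest concentration inhibiting growth ≥90%.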

Enterococcus faecalis [5] = assay: Antibacterial activity against log-phase vancomycin-sensitive Enterococcus faecalis ATCC 19433 assessed as growth inhibition after 24 hrs by broth microdilution method; type: functional; details: ATCC 19433, 24 h
In short: (§2)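 CLSI broth microdilution. Log-phase bacteria at 10^5 CFU/mL with two-fold serial dilutions (64 to 0.031 μg/mL). S. aureus tested in cation-adjusted Mueller-Hinton broth; E. faecalis in brain–heart infusion broth. Aerobic incubation 24 h at 37 °C. OD600 read; MIC is the lowest concentration giving ≥90% growth inhibition.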

Staphylococcus aureus [6] = assay: Antibacterial activity against log-phase methicillin-resistant Staphylococcus aureus ATCC 33591 assessed as growth inhibition after 24 hrs by broth microdilution method; type: functional; details: ATCC 33591, 24 h
In short: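 CLSI broth microdilution; 10^5 CFU/mL log-phase bacteria in cation-adjusted Mueller-Hinton broth with 2% NaCl, two-fold serial dilutions from 64 to 0.031 μg/mL; aerobic incubation 24 h at 37 °C; growth read as OD600; MIC = lowest concentration giving ≥90% growth inhibition.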

Staphylococcus aureus [7] = assay: Antibacterial activity against log-phase methicillin-sensitive Staphylococcus aureus 8325-4 assessed as growth inhibition after 24 hrs by broth microdilution method; type: functional; details: 8325-4, 24 h; in short: as §2
[8] = molecular target: T1, Cell division protein FtsZ (Staphylococcus aureus); assay: Residual Staphylococcus aureus GTPase activity assessed as inorganic phosphate release upon GTP hydrolysis at 40 ug/ml preincubated for 10 mins before substrate addition measured after 2 hrs by malachite green based colorimetric analysis
[9] = molecular target: Tubulin beta chain (Sus scrofa) (UniProt P02554); assay: Induction of pig MAP-rich beta-tubulin polymerization at 40 ug/ml measured for 60 mins by microtiter plate based light scattering assay
In short: (§3)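 Porcine tubulin (70% β-tubulin, 30% MAPs) at 2 mg/mL with 1 mM GTP and compound in 80 mM PIPES NaOH pH 7.0, 2 mM MgCl2, 1 mM EGTA. A340 followed continuously at 37 °C for 60 min.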

[10] = molecular target: T2, Cell division protein FtsZ (Staphylococcus aureus, UniProt P0A031); assay: Binding affinity to Staphylococcus aureus FtsZ expressed in Escherichia coli cells assessed as dissociation constant by fluorescence spectroscopy
T2 sequence (P0A031 whole entry): T1 sequence (whole entry)
In short: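 Recombinant SaFtsZ from E. coli titrated stepwise into compound (7 or 10 μM) in 50 mM Tris HCl pH 7.4, 50 mM KCl, 2 mM magnesium acetate. After 3 min equilibration per addition, emission scanned 510–370 nm and buffer-only titration background subtracted. Kd obtained by fitting intensity changes to a 1:1 binding model.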

[11] = molecular target: T1, Cell division protein FtsZ (Staphylococcus aureus); assay: Induction of Staphylococcus aureus FtsZ polymerization at 40 ug/ml measured for 60 mins by microtiter plate-based light scattering assay in presence of GTP
[12] = molecular target: Tubulin beta chain (Sus scrofa) (UniProt P02554); assay: Induction of pig MAP-rich beta-tubulin polymerization at 25 ug/ml measured for 60 mins by microtiter plate based light scattering assay; in short: as §3
[13] = molecular target: Tubulin beta chain (Sus scrofa) (UniProt P02554); details: 10 ug/ml

Sequence of Tubulin beta chain (Sus scrofa) (P02554 whole entry): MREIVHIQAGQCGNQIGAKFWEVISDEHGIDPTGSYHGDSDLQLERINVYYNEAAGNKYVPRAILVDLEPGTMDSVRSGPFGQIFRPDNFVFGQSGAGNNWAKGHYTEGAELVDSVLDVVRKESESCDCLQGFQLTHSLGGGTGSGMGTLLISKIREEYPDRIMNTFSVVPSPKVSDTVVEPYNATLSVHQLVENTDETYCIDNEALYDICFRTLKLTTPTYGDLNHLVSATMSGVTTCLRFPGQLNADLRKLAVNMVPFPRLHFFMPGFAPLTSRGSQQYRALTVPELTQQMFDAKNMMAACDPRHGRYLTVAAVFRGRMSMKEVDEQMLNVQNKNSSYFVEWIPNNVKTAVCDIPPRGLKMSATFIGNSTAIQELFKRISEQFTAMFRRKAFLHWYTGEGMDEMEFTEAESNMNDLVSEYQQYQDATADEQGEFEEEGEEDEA

`COc1cc2cc(-c3cccc(-c4ccccc4)c3)nc(CCN=C(N)N)c2cc1OC` was tested, and the Activity (HEK293) was “Non-toxic”, the Activity [1] was “Active” and the Activity [2] was “Dose-dependent effect”. The Activity [3] was “Active”, the MIC90 (Enterococcus faecalis [4]) was 8 µg/mL (≈ 18.8 µM) and the MIC90 (Enterococcus faecalis [5]) was 8 µg/mL (≈ 18.8 µM). For the same molecule, the MIC90 (Staphylococcus aureus [6]) was 2 µg/mL (≈ 4.69 µM), the MIC90 (Staphylococcus aureus [7]) was 2 µg/mL (≈ 4.69 µM) and the residual activity [8] was 56%.
In the case of `COc1cc2cc(-c3cccc(C(C)(C)C)c3)nc(C/N=C(/C)N)c2cc1OC`, the Activity [1] is reported as “Active”, the Activity [2] is reported as “Dose-dependent effect” and the Activity [3] is reported as “Active”. It also gave an MIC90 (Enterococcus faecalis [4]) of 16 µg/mL (≈ 40.9 µM), an MIC90 (Enterococcus faecalis [5]) of 16 µg/mL (≈ 40.9 µM) and an MIC90 (Staphylococcus aureus [6]) of 8 µg/mL (≈ 20.4 µM). For the same molecule, the MIC90 (Staphylococcus aureus [7]) was 8 µg/mL (≈ 20.4 µM) and the residual activity [8] was 64.8%.
In the case of `COc1cc2cc(-c3cccc(C(C)(C)C)c3)nc(CN=C(N)N)c2cc1OC`, the Activity (HEK293) is reported as “Non-toxic”, the Activity [9] is reported as “inactive” and the Activity [2] is reported as “Dose-dependent effect”. For the same molecule, the Activity [3] was “Active”, the MIC90 (Enterococcus faecalis [4]) was 16 µg/mL (≈ 40.8 µM) and the MIC90 (Enterococcus faecalis [5]) was 16 µg/mL (≈ 40.8 µM). It also gave an MIC90 (Staphylococcus aureus [6]) of 8 µg/mL (≈ 20.4 µM), an MIC90 (Staphylococcus aureus [7]) of 4 µg/mL (≈ 10.2 µM) and a residual activity [8] of 60.4%.
`COc1cc2cc(-c3cccc(-c4ccc(C(C)(C)C)cc4)c3)[n+](C)c(C)c2cc1OC.[I-]` was tested, and the Activity [9] was “inactive”, the Activity [2] was “Dose-dependent effect” and the Activity [3] was “Active”. The Kd [10] was 5.4 µM, the MIC90 (Enterococcus faecalis [4]) was 8 µg/mL and the MIC90 (Enterococcus faecalis [5]) was 8 µg/mL. The MIC90 (Staphylococcus aureus [6]) was 8 µg/mL, the MIC90 (Staphylococcus aureus [7]) was 1 µg/mL and the Activity [11] was “Active”. The residual activity [8] was 14.9%.
For `CC(=O)O[C@H]1C(=O)[C@@]2(C)[C@H]([C@H](OC(=O)c3ccccc3)[C@]3(O)C[C@H](OC(=O)[C@H](O)[C@@H](NC(=O)c4ccccc4)c4ccccc4)C(C)=C1C3(C)C)[C@]1(OC(C)=O)CO[C@@H]1C[C@@H]2O`, the Activity [12] was “Active”.
In the case of `COc1cc2cc(-c3cccc(-c4ccc(-c5ccccc5)cc4)c3)[n+](C)c(C)c2cc1OC.[I-]`, the Activity [2] is reported as “Dose-dependent effect”, the Activity [3] is reported as “Active” and the Kd [10] is reported as 2 µM. It also gave an MIC90 (Enterococcus faecalis [4]) of 8 µg/mL, an MIC90 (Enterococcus faecalis [5]) of 4 µg/mL and an MIC90 (Staphylococcus aureus [6]) of 2 µg/mL. The MIC90 (Staphylococcus aureus [7]) was 1 µg/mL and the residual activity [8] was 30.2%.
For `COC(=O)Nc1nc2cc(C(=O)c3cccs3)ccc2[nH]1`, the inhibition [13] was “Active”.
